# High-throughput results as filed in PubChem BioAssay.
# core dimer inh – blocks dimerization of HCV core protein; TR-FRET GST/Flag-core106 dimerization, 1536-well; inhibition, % at 5 µM; 0.33% of 300,000 active;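 active = inhibition above the mean of all tested compounds plus 3 SD, set per screening campaign, cut at about 45% in these data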
#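 test system = GST/Flag-tagged HCV core106 proteins | probe or stimulus = Eu donor and XL665 acceptor anti-tag antibodies | times = compound-protein-antibody incubation 4 h at 22.5 °C | signal = TR-FRET, excitation 340 nm, emission 617 and 671 nm | measure = percent inhibition of core106 dimerization signal | controls = wells lacking GST-core106 and wells with excess unlabelled core106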
# ZTA counter – counter-screen for EBNA-1 inhibitors: inhibitors of Epstein-Barr virus ZTA | P03206 | ZTA-DNA binding, fluorescence polarization | inhibition, % at 11 µM | 0.15% of 320,000 active; in the data active = inhibition above about 33%
# Target sequence (P03206 whole entry, looked up): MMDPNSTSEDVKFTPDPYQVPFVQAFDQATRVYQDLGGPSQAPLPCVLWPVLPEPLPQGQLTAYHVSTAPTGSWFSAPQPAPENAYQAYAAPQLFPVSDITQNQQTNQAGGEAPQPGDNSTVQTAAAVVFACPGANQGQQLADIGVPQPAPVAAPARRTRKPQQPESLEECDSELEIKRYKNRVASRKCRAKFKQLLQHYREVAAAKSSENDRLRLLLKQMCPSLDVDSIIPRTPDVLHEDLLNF
# EBNA-1 inhibitor – blocks EBNA-1 binding to DNA; EBNA-1 DNA binding, fluorescence polarization; inhibition, % at 14.8 µM; 0.34% of 300,000 active; in the data active = inhibition above about 28%
# M18AAP inhibitor – PfM18AAP enzyme inhibition; 1.2% of 290,000 active; recombinant PfM18AAP, H-Glu-NHMec fluorogenic cleavage; inhibition, % at 7.35 µM;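 active = inhibition above the campaign mean inhibition over all tested compounds plus 3 SD, cut at about 28% in these data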;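 note: 0% = plate median of test compound wells and 100% = 2 mM ZnCl2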
# HCV NS3 hel inh – blocks Hepatitis C virus NS3 helicase unwinding. inhibition, % at 10.9 µM. 0.56% of 290,000 active. NS3 helicase DNA unwinding, Cy5 molecular beacon fluorescence. AID 1800;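 active = inhibition above the mean of all tested compounds plus 3 SD, set per campaign, cut at about 35% in these data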;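 note: 0% = DMSO wells and 100% = thioflavine S control wells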
#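 Compound dosing – single dose, 10.9 µM nominal final, DMSO 0.8% final · System – NS3 helicase fragment of HCV · Buffer or medium – MOPS pH 6.5, MgCl2, DTT, Tween20, BSA · Signal – Cy5 beacon fluorescence read at start and 1 h · Also added – annealed dual-labelled DNA beacon duplex, ATP-started · Schedule – 1 h at 25 °C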
# ALR inh – blocks human ALR sulfhydryl oxidase activity. P55789. purified ALR, DTT oxidation, H2O2 HRP-luminol luminescence. inhibition, % (no concentration beside the values). 3.8% of 290,000 active. AID 485317;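 active = mean replicate inhibition above about 79%, with every replicate also reaching it, limit read from the data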
# Target sequence (P55789 whole entry, looked up): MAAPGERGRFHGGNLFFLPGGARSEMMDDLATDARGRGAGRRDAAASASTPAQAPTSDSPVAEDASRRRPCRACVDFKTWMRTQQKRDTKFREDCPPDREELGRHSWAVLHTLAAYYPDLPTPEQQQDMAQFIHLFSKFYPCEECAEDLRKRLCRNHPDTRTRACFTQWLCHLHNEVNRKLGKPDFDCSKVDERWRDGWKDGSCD
# Numbers without * were called inactive; . = no result shown. Rows were chosen to be rich in hits. Some 5.2% of all compounds tested hit in one or more screens of this group.
SMILES,core dimer inh,ZTA counter,EBNA-1 inhibitor,M18AAP inhibitor,HCV NS3 hel inh,ALR inh
CC(C)C[C@H](N)c1nnc(S(=O)(=O)Cc2ccc(F)cc2)o1,-6,-4,-9,-31,-15,98*
O=C(N=C1SC2CS(=O)(=O)CC2N1c1ccccc1)c1cccc([N+](=O)[O-])c1 (stereo not drawn),.,-3,.,.,.,-3
COc1ccccc1CNS(=O)(=O)c1ccc2c(c1)NC(=O)CO2,5,-3,-5,1,0,-3
Cc1cccc(Cc2c(C)nc3nc(SCC(=O)NCc4ccco4)nn3c2C)c1,24,4,-15,-2,5,77*
CCCCN(C(=O)CSc1nc2ccccc2s1)c1c(N)n(CCCC)c(=O)[nH]c1=O,.,.,.,.,.,99*
CC(C)(C)NC(=O)COc1coc(CN2CCN(Cc3ccccc3)CC2)cc1=O,-7,-1,8,-9,3,-4
Cc1cc2c(ncn2Cc2ccccc2)c(NS(C)(=O)=O)c1C,4,-1,-10,5,2,.
O=C1[C@@H]2Cc3c([nH]c4ccccc34)C(c3cccc([N+](=O)[O-])c3)N2C(=O)CN1CCCO (stereo partly drawn),-8,-2,-1,6,-8,-3
COc1ccc(NC2CCCN(C(=O)c3cccs3)C2)cc1 (stereo not drawn),8,1,13,5,10,99*
CN1C(=O)C2C(c3ccc(N(C)C)cc3)=NN(Cc3ccccc3)C2C1=O (stereo not drawn),-7,-5,0,8,5,99*
C=CCSc1ncc(C(=O)OCC)c(N)n1,1,-7,-4,-4,9,3
COc1ccc(OC)c(/C=N/NC(=O)c2c(C)nc3ccc(C)cn23)c1,-1,-5,5,-14,-10,.
Cc1ccc(NC(=O)CN2C(=O)COc3ccc(C)cc32)nc1,-3,5,0,2,9,-3
Cc1nn2c(-c3ccccn3)ccnc2c1Cl,-5,-18,-10,3,-2,.
Cc1noc(C)c1COc1ccccc1C(=O)N(C)CC(=O)Nc1ccc(F)c(F)c1F,.,5,.,.,.,.
Cc1nn(-c2cccc(Cl)c2)c2nc(-c3ccco3)cc(C(=O)O)c12,10,14,5,5,-3,20
N#CCC(=O)Nc1ccc(C(=O)OCC(=O)N2CCCC2=O)cc1,-8,-17,-4,.,.,99*
COc1cccc(NC(=O)CN(C)C(=O)c2cc3c(s2)CCC3)c1,59*,-9,5,.,.,-6
CC1CCC2C(=O)N(c3cccc(OS(=O)(=O)c4ccccc4)c3)C(=O)C2C1 (stereo not drawn),0,-16,-2,1,-6,-3
CCCCn1c(NC(C)CC)nc2c1c(=O)[nH]c(=O)n2C (stereo not drawn),-5,-15,-11,2,-4,92*
CCOC(=O)C1=C(C)OC(N)=C(C#N)C1c1ccc(C)o1 (stereo not drawn),2,-1,11,6,-4,-2
Cc1ccc(CN=C2Nc3ccccc3CS2)cc1,-1,2,6,11,-19,-1
CCN=C1SCC(=O)N1c1ccc(OC)cc1,-3,-10,7,-1,9,-20
CC(=O)c1ccc(OCCOc2ccc(Cl)c3cccnc23)cc1,3,-9,-12,-7,0,-10
COc1cccc2sc(NN)nc12,-2,11,-2,22,5,98*
SMILES,core dimer inh,ZTA counter,EBNA-1 inhibitor,M18AAP inhibitor,HCV NS3 hel inh,ALR inh
CCCC(=O)N1CCc2cc(-c3nc(N)sc3C)ccc21,12,-6,-4,-1,-7,98*
O=C(Cc1cccs1)NNC(=S)NC(=O)c1ccc(F)c(F)c1,5,-13,1,44*,-2,62
CCOC(=O)C1=C(COC(=O)c2ccc([N+](=O)[O-])o2)NC(=O)NC1C (stereo not drawn),.,-12,.,.,.,12
C=CCNc1ncnc2c1[nH]c1ccc(C)cc12,-9,7,-5,-5,-2,.
O=C(CSc1nc2c([nH]c3ccccc32)c(=O)n1-c1cccc(Cl)c1)N1CCOCC1,14,10,37*,4,3,-4
COc1cc(/C=N/n2nnnc2N)ccc1O,-2,1,-1,-4,-3,99*
CCn1c(CNC(=O)c2cccc(C)c2)nnc1SCC(=O)NC1CCCC1,-1,4,-15,2,4,-3
COc1ccccc1/C=N/NC(=O)c1ccc(=O)n(C)c1,0,4,6,3,-3,-3
COc1cc([N+](=O)[O-])ccc1-c1ccc(C(=O)Nc2ccc(NC(C)=O)cc2)o1,25,14,4,27,28,98*
CCOC(=O)C1CCN(Cc2c(F)cccc2Cl)CC1,2,-8,-5,-11,-5,98*
COc1cc(/C=C/C(=O)N[C@@H](Cc2c[nH]c3ccccc23)C(=O)O)ccc1O,2,6,11,4,-7,86*
CCN(CC)c1ccc(NC(=O)CCS(=O)(=O)c2cccc3nsnc23)c(C)c1,-4,-5,-11,8,7,99*
Cc1cc(C)cc(NC(=O)CSc2nc(=O)n(CCN3CCOCC3)c3c2CCCC3)c1,-1,-6,1,.,.,-18
C#CCOCCOCCOCCNc1nc(N2CCN(C(=O)CCCCCCCCCCNC(=O)[C@H]([C@@H](C)CC)n3cc(CCCCCN)nn3)CC2)nc(N2CCN(C(=O)CCCCCCCCCCNC(=O)[C@@H]([C@H](C)O)n3cc(C)nn3)CC2)n1,-7,9,10,.,.,-4
Nc1c(NC2CCCCC2)c2ccccc2oc1=O,-9,-10,3,5,-2,99*
O=C(CCc1ccccc1)OCCOC(=O)CCc1ccccc1,1,-1,-4,-1,-1,-3
Cc1nc2ccccn2c1C(=O)NCc1ccc2c(c1)OCO2,-2,-11,-20,-14,-10,2
COc1ccc(NC(=O)CS(=O)CC(=O)Nc2ccc(NC(C)=O)cc2)cc1 (stereo not drawn),-6,-2,1,-7,13,0
Oc1c(Cl)cc(Cl)c2cccnc12,.,.,.,10,1,.
O=C(NNc1cc(Br)c(O)c(Br)c1)c1ccccc1,-14,17,15,18,-14,99*
O=C1CSC(=Nc2ccc(O)cc2)N1c1ccc(O)cc1,-5,-17,6,9,-1,99*
CCOC(=O)/C(C#N)=C/c1ccc(OC(=O)c2ccccn2)cc1,-3,-2,-15,0,8,98*
Cc1cc2ncn(C(=O)c3ccc(F)cc3)c2cc1C,16,6,6,6,-2,98*
COC1=C(C)C(O)=C(C(=O)/C=C/c2ccccc2)C(=O)C1(C)C,19,20,15,.,.,97*
CCOC(=O)c1ccccc1NC(=O)COC(=O)CN1C(=O)C2CC=CCC2C1=O (stereo not drawn),-5,-6,2,-1,-18,3
